For one series, the target named is Histone deacetylase 1 (Homo sapiens, UniProt Q13547). In words: Inhibition of human recombinant full-length HDAC1 using fluorophore conjugated substrate by fluorescence assay.
The target in the next series is Histone deacetylase 2 (Homo sapiens, UniProt Q92769). In words: Inhibition of human recombinant full-length HDAC2 using fluorophore conjugated substrate by fluorescence assay.
The target in another series is Histone deacetylase 3 (Homo sapiens, UniProt O15379). The experiment in a line: Inhibition of human recombinant full-length HDAC3 using fluorophore conjugated substrate by fluorescence assay.
Chain of Histone deacetylase 3 (O15379 whole entry): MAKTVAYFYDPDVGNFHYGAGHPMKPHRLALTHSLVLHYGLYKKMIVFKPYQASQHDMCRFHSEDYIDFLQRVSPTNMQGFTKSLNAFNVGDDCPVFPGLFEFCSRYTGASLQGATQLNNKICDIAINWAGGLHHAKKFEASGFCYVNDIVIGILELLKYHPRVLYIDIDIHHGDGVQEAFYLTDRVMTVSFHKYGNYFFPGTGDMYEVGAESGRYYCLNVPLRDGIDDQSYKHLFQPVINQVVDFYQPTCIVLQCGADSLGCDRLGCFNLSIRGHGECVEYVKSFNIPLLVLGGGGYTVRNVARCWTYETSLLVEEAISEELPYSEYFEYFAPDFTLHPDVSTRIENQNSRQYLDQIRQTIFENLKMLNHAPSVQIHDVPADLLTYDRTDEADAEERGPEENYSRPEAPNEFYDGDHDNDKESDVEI
For series [1], the target named is T1, Protein deacetylase HDAC6 (Homo sapiens, UniProt Q9UBN7).
T1 sequence (Q9UBN7 whole entry): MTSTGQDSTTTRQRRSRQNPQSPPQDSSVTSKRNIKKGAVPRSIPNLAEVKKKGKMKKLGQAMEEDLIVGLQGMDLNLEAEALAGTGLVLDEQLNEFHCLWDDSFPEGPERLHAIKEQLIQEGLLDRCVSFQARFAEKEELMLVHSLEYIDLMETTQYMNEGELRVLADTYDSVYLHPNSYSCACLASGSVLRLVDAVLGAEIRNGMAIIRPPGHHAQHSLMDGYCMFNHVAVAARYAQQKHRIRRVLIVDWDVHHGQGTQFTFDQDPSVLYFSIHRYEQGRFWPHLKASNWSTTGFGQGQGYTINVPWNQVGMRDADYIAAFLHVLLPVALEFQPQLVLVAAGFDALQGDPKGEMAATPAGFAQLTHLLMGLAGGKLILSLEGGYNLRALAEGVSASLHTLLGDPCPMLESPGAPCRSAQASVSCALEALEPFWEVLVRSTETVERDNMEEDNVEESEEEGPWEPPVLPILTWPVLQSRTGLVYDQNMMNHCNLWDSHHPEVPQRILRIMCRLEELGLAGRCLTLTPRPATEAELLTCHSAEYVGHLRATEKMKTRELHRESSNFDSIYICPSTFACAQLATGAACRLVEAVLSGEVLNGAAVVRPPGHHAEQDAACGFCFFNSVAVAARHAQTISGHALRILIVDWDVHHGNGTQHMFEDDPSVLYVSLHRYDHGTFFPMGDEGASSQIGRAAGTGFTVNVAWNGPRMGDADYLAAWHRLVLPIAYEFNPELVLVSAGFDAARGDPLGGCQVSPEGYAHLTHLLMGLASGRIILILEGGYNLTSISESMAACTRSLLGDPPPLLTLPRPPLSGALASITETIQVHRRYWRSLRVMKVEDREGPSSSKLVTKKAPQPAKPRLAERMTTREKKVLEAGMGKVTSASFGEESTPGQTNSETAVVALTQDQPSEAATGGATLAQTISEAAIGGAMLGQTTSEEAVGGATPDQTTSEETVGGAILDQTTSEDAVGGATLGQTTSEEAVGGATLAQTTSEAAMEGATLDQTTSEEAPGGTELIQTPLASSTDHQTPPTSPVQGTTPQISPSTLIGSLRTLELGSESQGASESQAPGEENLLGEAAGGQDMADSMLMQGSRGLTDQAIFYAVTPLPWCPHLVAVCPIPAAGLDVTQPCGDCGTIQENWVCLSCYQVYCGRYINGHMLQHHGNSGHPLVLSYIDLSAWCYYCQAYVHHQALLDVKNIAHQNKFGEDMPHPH
In words: Inhibition of human recombinant full-length HDAC6 using fluorophore conjugated substrate by fluorescence assay.

Series [2] concerns Mus musculus. The experiment in a line: Biodistribution in human A2780 cells xenografted Nu/Nu mouse tumor at 2 mg in 100 uL of 60% PEG400 40% water, ip by PET-CT analysis. The format is ADME, organism-based, Neoplasm. The conditions noted are these: in vivo, TDE = time-dependent effect. In a few lines: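 Nu/Nu mice (n = 5) carried subcutaneous A2780 human ovarian cancer implants (10⁶ cells in Matrigel per flank) and were imaged 10 days later under isoflurane 1.5%. The 18F tracer was scanned by PET-CT (about 80 min acquisition) before and after competition. […] Read-out was the tumor/muscle ratio.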

The test system of series [3] is Nucleic Acid. The experiment in a line: Ratio of drug uptake in tumor to muscle in human A2780 cells xenografted Nu/Nu mouse at 2 mg in 100 uL of 60% PEG400 40% water, ip administered as 2 dose every 24 hrs interval measured after 3 hrs of post last dose by PET-CT analysis. The conditions noted are these: in vivo. In kind it is ADME, organism-based. In a few lines: (§1)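 Nu/Nu mice (n = 5) bearing subcutaneous flank A2780 human ovarian cancer xenografts (10⁶ cells in Matrigel per flank), imaged 10 days after implantation. ¹⁸F-labelled tracer PET-CT under isoflurane anaesthesia (1.5%, O₂ 2 L/min), each acquisition ~80 min. […] Read-out: tumor/muscle uptake ratio.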
In general terms: In xenograft studies the graft and the host belong to different species.

The subject of series [4] is Nucleic Acid. In words: Ratio of drug uptake in tumor to muscle in human A2780 cells xenografted Nu/Nu mouse at 2 mg in 100 uL of 60% PEG400 40% water, ip after 3 hrs by PET-CT analysis. In kind it is ADME, organism-based. The note with it: in vivo. In a few lines: as §1
The nature of series [5]: Initial half life in iv dosed mouse plasma. In kind it is ADME, organism-based. The note with it: read-out: alphat1/2.
Series [6] has as its system Mus musculus. In words: Biodistribution in C57BL/6 mouse whole blood at 243 +/- 25 uCi, iv using 60% PEG400, 40% water formulation. The note with it: in vivo. In kind it is ADME, organism-based. In a few lines: (§2)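 The 18F tracer was given to C57BL/6 mice by tail-vein iv bolus, n = 3 per vehicle. Vehicles were 60% PEG400 in water, 10% DMSO in water, or 20% DMAC:Solutol (1:1) in saline. Serial retro-orbital blood was drawn into tared capillary tubes, weighed and gamma-counted to give the blood time-activity curve.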

The subject of series [7] is Mus musculus. The experiment in a line: Biodistribution in C57BL/6 mouse whole blood at 243 +/- 25 uCi, iv using 10% DMSO, 90% water formulation. In kind it is ADME, organism-based. The note with it: in vivo. In a few lines: as §2
Series [8] has as its system Mus musculus. The experiment in a line: Biodistribution in C57BL/6 mouse whole blood at 243 +/- 25 uCi, iv using […] dimethylacetamide, 10% Solutol HS15, 80% PBS formulation. The format is ADME, organism-based. The note with it: in vivo. In a few lines: as §2
The next series concerns Kidney. The experiment in a line: Biodistribution in C57BL/6 mouse kidney at 241 +/- 18 uCi, iv. The format is ADME, organism-based. The conditions noted are these: in vivo. In a few lines:
(§3)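 Six C57BL/6 mice got the 18F tracer by tail-vein iv injection. Groups were sacrificed at 1 h (n = 3) and 3 h (n = 3) after dosing. Tissues were excised and weighed, and 18F activity was counted by gamma counter. Values are expressed as % injected dose per gram of tissue.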

The test system of the next series is Liver. In words: Biodistribution in C57BL/6 mouse liver at 241 +/- 18 uCi, iv. The format is ADME, organism-based. The conditions noted are these: in vivo. In a few lines:
as §3

A further series has as its system Blood. In words: Biodistribution in C57BL/6 mouse blood at 241 +/- 18 uCi, iv. In kind it is ADME, organism-based. The note with it: in vivo. In a few lines: as §3
The test system of another series is Heart. The experiment in a line: Biodistribution in C57BL/6 mouse heart at 241 +/- 18 uCi, iv. The format is ADME, organism-based. The conditions noted are these: in vivo. In a few lines: as §3
Series [9] deals with Mus musculus. The experiment in a line: Biodistribution in C57BL/6 mouse thymus at 241 +/- 18 uCi, iv. The note with it: in vivo. In kind it is ADME, organism-based. In a few lines:
as §3

The next series has as its system Brain. The experiment in a line: Biodistribution in C57BL/6 mouse brain at 241 +/- 18 uCi, iv. In kind it is ADME, organism-based. The note with it: in vivo. In a few lines:
as §3

The results in this text go back to ChEMBL document CHEMBL1921669, “In vivo PET imaging of histone deacetylases by 18F-suberoylanilide hydroxamic acid (18F-SAHA)” (J Med Chem, 2011).

Chain of Histone deacetylase 2 (Q92769 whole entry): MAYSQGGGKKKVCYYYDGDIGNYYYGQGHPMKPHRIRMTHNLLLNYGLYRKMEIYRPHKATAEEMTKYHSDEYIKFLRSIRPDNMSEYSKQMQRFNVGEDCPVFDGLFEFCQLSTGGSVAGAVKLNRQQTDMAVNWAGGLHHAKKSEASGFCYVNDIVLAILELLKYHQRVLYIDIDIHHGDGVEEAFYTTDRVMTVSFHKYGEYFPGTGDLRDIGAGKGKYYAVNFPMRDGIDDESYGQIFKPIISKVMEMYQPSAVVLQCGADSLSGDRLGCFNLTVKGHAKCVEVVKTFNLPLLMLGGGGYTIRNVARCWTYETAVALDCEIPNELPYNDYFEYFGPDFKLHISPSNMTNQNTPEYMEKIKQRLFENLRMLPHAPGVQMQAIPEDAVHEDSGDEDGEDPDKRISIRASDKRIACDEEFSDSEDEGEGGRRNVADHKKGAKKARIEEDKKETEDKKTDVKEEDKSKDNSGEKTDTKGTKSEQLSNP
Chain of Histone deacetylase 1 (Q13547 whole entry): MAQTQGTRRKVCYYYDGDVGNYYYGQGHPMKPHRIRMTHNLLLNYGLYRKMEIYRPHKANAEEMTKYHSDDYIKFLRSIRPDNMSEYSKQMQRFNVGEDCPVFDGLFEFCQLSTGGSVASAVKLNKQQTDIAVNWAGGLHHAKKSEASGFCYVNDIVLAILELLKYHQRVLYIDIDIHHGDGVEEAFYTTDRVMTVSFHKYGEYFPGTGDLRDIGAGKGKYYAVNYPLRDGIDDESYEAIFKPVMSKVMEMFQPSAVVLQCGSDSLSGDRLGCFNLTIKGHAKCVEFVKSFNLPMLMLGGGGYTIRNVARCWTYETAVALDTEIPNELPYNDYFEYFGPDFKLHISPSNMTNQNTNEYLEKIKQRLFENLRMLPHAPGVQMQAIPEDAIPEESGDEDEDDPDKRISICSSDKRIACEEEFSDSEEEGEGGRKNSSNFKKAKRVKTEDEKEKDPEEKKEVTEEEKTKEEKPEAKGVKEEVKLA

As to `O=C(CCCCCCC(=O)Nc1ccc([19F])cc1)NO`, the IC50 – broadly, the concentration needed to halve the response being measured – on Histone deacetylase 1 was found to be 9 nM; at Histone deacetylase 2 it was 12.7 nM; at Histone deacetylase 3, 23.9 nM; in series [1], 50.2 nM.

For `O=C(CCCCCCC(=O)Nc1ccc([18F])cc1)NO`, the Drug uptake entry with Mus musculus [2] is given as “tde”; in the series on Mus musculus [6], less than 1 % ID/g; with Mus musculus [7] it was 3 % ID/g; in the series with Mus musculus [8] it was 6 % ID/g; in the series on Kidney, “Active”; in the series on Liver, “Active”. The Drug uptake entry with Blood, in the series on Heart, in the series with Mus musculus [9] and in the series on Brain was “Active” each time. Moreover, the Ratio with Nucleic Acid [3] is recorded as 1.3; in the series with Nucleic Acid [4], 1.7. Besides, the half-life in series [5] was less than 1 min.
